Experimental data taken from ChEMBL document CHEMBL1132487, “Structure-activity studies of cerulenin analogues as protein palmitoylation inhibitors” (J Med Chem, 1999).

Tests used:
[1] = target: Fatty acid synthase (Homo sapiens) (UniProt P49327); assay: Inhibition of fatty acid synthase at a concentration of 150 (uM)
How it was run: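 Fatty acid synthase partially purified from HL-60 human promyelocytic leukemia cells. Lysate incubated with compound (150 μM), then activity read as rate of NADPH oxidation in presence of acetyl-CoA and malonyl-CoA. Percent inhibition reported as mean ± SEM, at least two experiments.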

T-24 = assay: Inhibition of human T24 cell proliferation; type: functional, cell-based
How it was run: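 T24 human bladder carcinoma cells (H-[Val12]-ras overexpressing) in RPMI-1640 with 10% FBS, seeded at 10% confluency, allowed 24 h attachment, then exposed to varying concentrations up to 50 μg/mL for 72 h. Surviving cells measured by sulforhodamine B staining (MTS also used). IC50 vs untreated controls, mean ± SEM of at least three experiments.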

Homo sapiens [2] = species on record: Homo sapiens; assay: Inhibition of p21 palmitoylation at a concentration of 10(ug/ml); type: functional
How it was run: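 T24 cells seeded at ~25% confluency and attached overnight, treated 4 h with compound at 10 μg/mL, then labelled 2 h with [3H]palmitate (100–200 μCi/mL). Lysates in PBS-TDS, protein-normalized (100–300 μg), immunoprecipitated with Y13-259 anti-Ras antibody and Protein G agarose. Pellet radioactivity counted by scintillation. Percent inhibition vs untreated controls, one or two experiments.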

Homo sapiens [3] = species on record: Homo sapiens; assay: The compound was tested for the inhibition of p21 palmitoylation at a concentration of 5(ug/mL); type: functional
How it was run: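 T24 human bladder carcinoma cells seeded at ~25% confluency in 60 mm dishes, attached overnight; treated 4 h with 5 μg/mL compound, then 2 h [³H]palmitate (100–200 μCi/mL). Lysed in PBS-TDS, protein-normalized (100–300 μg), immunoprecipitated with Y13-259 anti-Ras plus Protein G agarose, washed; pellet radioactivity counted. Percent inhibition of p21 palmitoylation vs untreated controls; six experiments, mean ± SEM.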

Chain of Fatty acid synthase (Homo sapiens) (P49327 whole entry, looked up): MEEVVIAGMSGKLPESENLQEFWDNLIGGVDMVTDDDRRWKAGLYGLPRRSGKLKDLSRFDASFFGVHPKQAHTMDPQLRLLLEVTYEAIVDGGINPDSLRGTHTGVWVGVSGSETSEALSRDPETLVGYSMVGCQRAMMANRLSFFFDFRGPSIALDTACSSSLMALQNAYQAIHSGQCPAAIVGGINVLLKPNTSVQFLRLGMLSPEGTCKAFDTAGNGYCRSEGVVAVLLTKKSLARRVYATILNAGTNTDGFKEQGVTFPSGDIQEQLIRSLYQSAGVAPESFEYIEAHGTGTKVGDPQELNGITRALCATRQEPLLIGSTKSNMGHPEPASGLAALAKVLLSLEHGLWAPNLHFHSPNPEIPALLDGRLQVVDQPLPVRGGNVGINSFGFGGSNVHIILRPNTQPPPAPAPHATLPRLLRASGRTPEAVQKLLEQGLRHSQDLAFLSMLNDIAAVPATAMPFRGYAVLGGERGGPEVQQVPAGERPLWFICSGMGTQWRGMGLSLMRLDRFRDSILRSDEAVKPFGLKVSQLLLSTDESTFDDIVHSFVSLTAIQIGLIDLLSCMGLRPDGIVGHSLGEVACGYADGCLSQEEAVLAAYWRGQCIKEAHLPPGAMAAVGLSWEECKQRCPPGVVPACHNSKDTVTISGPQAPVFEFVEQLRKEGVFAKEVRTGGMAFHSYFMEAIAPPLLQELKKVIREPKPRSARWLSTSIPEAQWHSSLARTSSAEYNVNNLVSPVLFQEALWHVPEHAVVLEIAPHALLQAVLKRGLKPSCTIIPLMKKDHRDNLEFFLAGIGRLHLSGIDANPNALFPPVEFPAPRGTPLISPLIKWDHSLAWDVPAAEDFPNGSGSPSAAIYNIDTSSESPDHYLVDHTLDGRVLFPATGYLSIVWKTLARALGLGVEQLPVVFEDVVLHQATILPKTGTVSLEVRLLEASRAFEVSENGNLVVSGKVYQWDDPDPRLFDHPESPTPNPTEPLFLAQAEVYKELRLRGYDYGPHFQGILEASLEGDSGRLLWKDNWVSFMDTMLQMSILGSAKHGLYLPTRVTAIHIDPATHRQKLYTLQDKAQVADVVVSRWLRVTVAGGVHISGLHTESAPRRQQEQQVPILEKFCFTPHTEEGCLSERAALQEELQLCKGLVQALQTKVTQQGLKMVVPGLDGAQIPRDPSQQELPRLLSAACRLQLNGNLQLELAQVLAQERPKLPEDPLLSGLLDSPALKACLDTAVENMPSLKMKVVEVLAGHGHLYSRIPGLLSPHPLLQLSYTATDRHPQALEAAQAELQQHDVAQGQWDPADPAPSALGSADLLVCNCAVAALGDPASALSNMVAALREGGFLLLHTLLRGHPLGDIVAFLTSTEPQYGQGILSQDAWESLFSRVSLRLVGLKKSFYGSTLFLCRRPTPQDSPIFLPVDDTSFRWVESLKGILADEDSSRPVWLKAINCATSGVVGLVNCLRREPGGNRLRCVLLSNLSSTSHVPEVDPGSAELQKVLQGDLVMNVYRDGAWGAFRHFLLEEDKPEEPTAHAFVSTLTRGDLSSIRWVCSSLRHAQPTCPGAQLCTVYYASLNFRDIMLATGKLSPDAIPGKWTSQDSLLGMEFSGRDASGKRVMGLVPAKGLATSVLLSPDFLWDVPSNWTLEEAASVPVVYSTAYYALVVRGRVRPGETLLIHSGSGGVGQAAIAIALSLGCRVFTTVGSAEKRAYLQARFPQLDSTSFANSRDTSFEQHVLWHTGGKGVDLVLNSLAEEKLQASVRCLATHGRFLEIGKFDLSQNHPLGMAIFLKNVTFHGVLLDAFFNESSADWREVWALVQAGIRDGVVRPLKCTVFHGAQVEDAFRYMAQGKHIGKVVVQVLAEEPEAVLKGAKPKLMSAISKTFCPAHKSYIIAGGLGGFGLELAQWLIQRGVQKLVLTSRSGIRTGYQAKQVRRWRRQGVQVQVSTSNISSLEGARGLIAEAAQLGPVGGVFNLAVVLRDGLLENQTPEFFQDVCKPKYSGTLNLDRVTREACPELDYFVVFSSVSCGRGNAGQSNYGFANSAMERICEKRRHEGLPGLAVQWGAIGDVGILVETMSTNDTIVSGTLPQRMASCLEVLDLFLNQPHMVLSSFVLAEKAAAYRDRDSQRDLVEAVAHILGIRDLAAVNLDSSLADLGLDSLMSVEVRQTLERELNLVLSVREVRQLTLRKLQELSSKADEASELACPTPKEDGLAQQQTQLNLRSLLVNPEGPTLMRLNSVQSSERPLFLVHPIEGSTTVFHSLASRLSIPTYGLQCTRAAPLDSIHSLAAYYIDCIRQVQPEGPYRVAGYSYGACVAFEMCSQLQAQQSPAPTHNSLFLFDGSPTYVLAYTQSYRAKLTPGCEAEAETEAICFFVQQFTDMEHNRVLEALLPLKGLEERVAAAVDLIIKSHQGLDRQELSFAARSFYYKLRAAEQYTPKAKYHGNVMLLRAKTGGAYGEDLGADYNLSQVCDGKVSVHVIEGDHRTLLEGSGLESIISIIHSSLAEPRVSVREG

SMILES	inhibition [1] [%]	IC50 (T-24) [µM]	inhibition (Homo sapiens [2]) [%]	inhibition (Homo sapiens [3]) [%]
CCCCCCCCCCCCCCCC(O)[C@H]1O[C@H]1C(=O)N(C)C (some centres undefined)	0	62	0	–
NC(=O)[C@H]1O[C@H]1C(=O)c1ccccc1	85	15	22	–
CCCCCCCCCCCC(O)[C@H]1O[C@H]1C(=O)N(C)C (some centres undefined)	9	95	0	–
CCCCCCCCCCCC(O)[C@H]1O[C@H]1C(N)=O (some centres undefined)	6	130	29	–
CCCCCCCCC(O)[C@H]1O[C@H]1C(=O)N(C)C (some centres undefined)	0	> 190	9	–
CCCCCCCCCCCCCCCC(=O)[C@H]1O[C@H]1C(=O)N(C)C	0	40	31	–
CCCCCCCCCCCCCC1OC(=O)[C@@H]2O[C@H]12 (some centres undefined)	0	> 180	2	–
CCCCCCCCCC(=O)[C@H]1O[C@H]1C(=O)N(C)C	2	77	17	–
CCCCCCCCCCCCCCCCCC1OC(=O)[C@@H]2O[C@H]12 (some centres undefined)	5	> 150	45	–
C/C=C/C/C=C/CCC(=O)[C@H]1O[C@H]1C(N)=O [CERULENIN]	96	17	–	48
CCCCCCCCCCCCCCCCCC(O)[C@H]1O[C@H]1C(=O)N(C)C (some centres undefined)	3	52	0	–
CCCCCCCCCC(O)[C@H]1O[C@H]1C(N)=O (some centres undefined)	5	> 200	27	–
CCCCCCCCC(=O)[C@H]1O[C@H]1C(=O)N(C)C	1	140	0	–
CCCCCCCCCCCCCCCCCC(=O)[C@H]1O[C@H]1C(=O)N(C)C	0	34	21	–
CCCCCCCCCCCCCC(O)[C@H]1O[C@H]1C(N)=O (some centres undefined)	3	110	34	–
CCCCCCCCCC(=O)[C@H]1O[C@H]1C(N)=O	92	7	63	–
CCCCCCCCCCCC1OC(=O)[C@@H]2O[C@H]12 (some centres undefined)	4	> 200	19	–

SMILES	inhibition [1] [%]	IC50 (T-24) [µM]	inhibition (Homo sapiens [2]) [%]	inhibition (Homo sapiens [3]) [%]
CCCCCCCCCCCCCCCC(=O)[C@H]1O[C@H]1C(N)=O	2	12	67	–
CCCCCCCCCCCCCCCCCC(=O)[C@H]1O[C@H]1C(N)=O	0	17	28	–
CCCCCCCCCCCC(=O)[C@H]1O[C@H]1C(=O)N(C)C	5	49	10	–
CCCCCCCCCCCCCC(=O)[C@H]1O[C@H]1C(=O)N(C)C	2	40	0	–
CCCCCCCCCC(O)[C@H]1O[C@H]1C(=O)N(C)C (some centres undefined)	0	220	0	–
CCCCCCCCCCCCCC(O)[C@H]1O[C@H]1C(=O)N(C)C (some centres undefined)	5	69	16	–
CCCCCCCCCC1OC(=O)[C@@H]2O[C@H]12 (some centres undefined)	40	> 220	33	–
CCCCCCCCC1OC(=O)[C@@H]2O[C@H]12 (some centres undefined)	75	> 240	32	–
CCCCCCCCCCCCCCCC(O)[C@H]1O[C@H]1C(N)=O (some centres undefined)	10	190	40	–
CCCCCCCCCCCCCCCCCC(O)[C@H]1O[C@H]1C(N)=O (some centres undefined)	0	> 140	3	–
CCCCCCCCCCCC(=O)[C@H]1O[C@H]1C(N)=O	44	20	40	–
CN(C)C(=O)[C@H]1O[C@H]1C(=O)c1ccccc1	3	29	59	–
CCCCCCCCCCCCCC(=O)[C@H]1O[C@H]1C(N)=O	0	13	47	–
CCCCCCCCC(=O)[C@H]1O[C@H]1C(N)=O	74	27	42	–
CCCCCCCCCCCCCCCC1OC(=O)[C@@H]2O[C@H]12 (some centres undefined)	0	140	35	–
CCCCCCCCC(O)[C@H]1O[C@H]1C(N)=O (some centres undefined)	4	> 220	16	–
